# Source: ChEMBL document CHEMBL1132437, “Synthesis and antimicrobial activity of 4H-4-oxoquinolizine derivatives: consequences of structural modification at the C-8 position” (1999)
# Key:
# Assay type in all cases: functional
# [1] = system: Staphylococcus aureus; assay: In vitro antibacterial activity against gram-positive Staphylococcus aureus 1775
# Procedure, shortened: (§1)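 Agar dilution MIC determination following the National Committee for Clinical Laboratory Standards recommendations.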
# [2] = system: Burkholderia cepacia; assay: In vitro antibacterial activity against gram negative Pseudomonas cepacia 2961; procedure, shortened: as §1
# [3] = system: Enterococcus faecium; assay: In vitro antibacterial activity against gram-positive Enterococcus faecium ATCC 8043; procedure, shortened: as §1
# [4] = system: Staphylococcus aureus; assay: In vitro antibacterial activity against gram-positive Staphylococcus aureus NCTC 10649M; procedure, shortened: as §1
# [5] = system: Escherichia coli; assay: In vitro antibacterial activity against gram negative Escherichia coli KNK 437; procedure, shortened: as §1
# [6] = system: Streptococcus pyogenes; assay: In vitro antibacterial activity against gram positive Streptococcus pyogenes 930; procedure, shortened: as §1
# [7] = system: Pseudomonas aeruginosa; assay: In vitro antibacterial activity against Gram-negative Pseudomonas aeruginosa 5007; procedure, shortened: as §1
# [8] = system: Pseudomonas aeruginosa; assay: In vitro antibacterial activity against gram negative P. aeruginosa DPHP 5263; procedure, shortened: as §1
# [9] = system: Streptococcus pneumoniae; assay: In vivo efficacy against Streptococcus pneumoniae ATCC 6303 in mouse protection test after s.c. administration.; details: Streptococcus pneumoniae, sc; read-out: ED50
# Procedure, shortened: (§2)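 Mouse protection model: mice infected intravenously with 100-fold LD50 of the organism. Compound given by subcutaneous injection or oral gavage at 1 and 5 h after infection, over a dose range. Deaths tracked for 7 days post-inoculation. ED50 is the dose giving 50% survival of treated mice over the trial.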
# [10] = system: Pseudomonas aeruginosa; assay: In vivo efficacy against Pseudomonas aeruginosa 5007 in mouse protection test after subcutaneous administration; details: Pseudomonas aeruginosa, sc; read-out: ED50; procedure, shortened: as §2
# [11] = system: Staphylococcus aureus; assay: In vivo efficacy against Staphylococcus aureus NCTC 10649M in mouse; details: Staphylococcus aureus; read-out: ED50; procedure, shortened: as §2
# [12] = system: Escherichia coli; assay: In vivo efficacy against Escherichia coli JUHL in mouse protection test after p.o. administration.; details: Escherichia coli, po; read-out: ED50; procedure, shortened: as §2
# [13] = system: Pseudomonas aeruginosa; assay: In vivo efficacy against Pseudomonas aeruginosa 5007 in mouse protection test after administration by oral gavage; details: Pseudomonas aeruginosa, po; read-out: ED50; procedure, shortened: as §2
# [14] = system: Staphylococcus aureus; assay: In vivo efficacy against Staphylococcus aureus NCTC 10649M in mouse protection test after p.o. administration.; details: Staphylococcus aureus, po; read-out: ED50; procedure, shortened: as §2
# [15] = system: Escherichia coli; assay: In vivo efficacy against Escherichia coli JUHL in mouse protection test after subcutaneous administration; details: Escherichia coli, sc; read-out: ED50; procedure, shortened: as §2
# [16] = Staphylococcus aureus, read-out: MIC
# [17] = Burkholderia cepacia, read-out: MIC
# [18] = Enterococcus faecium, ATCC 8043, read-out: MIC
# [19] = Staphylococcus aureus, NCTC 10649, read-out: MIC
# [20] = Escherichia coli, read-out: MIC
# [21] = Streptococcus pyogenes, read-out: MIC
# [22] = Pseudomonas aeruginosa, read-out: MIC
# [23] = Pseudomonas aeruginosa, DPHP 5263, read-out: MIC
Structure (SMILES),"MIC [1, 16] [µg/mL]","MIC [2, 17] [µg/mL]","MIC [3, 18] [µg/mL]","MIC [4, 19] [µg/mL]","MIC [5, 20] [µg/mL]","MIC [6, 21] [µg/mL]","MIC [7, 22] [µg/mL]","MIC [8, 23] [µg/mL]",other results
Cc1c(N2CCC[C@@H](NC3CC3)C2)c(F)cn2c(=O)c(C(=O)O)cc(C3CC3)c12,3.1,6.2,0.05,0.01,0.1,0.02,0.78,25,ED50 [9]: > 16 mg/kg; ED50 [10]: > 32 mg/kg; ED50 [11]: 1.8 mg/kg
Cc1c(N2CC[C@@H]3CCNC[C@@H]32)c(F)cn2c(=O)c(C(=O)O)cc(C3CC3)c12,6.2,3.1,0.2,0.05,0.39,,0.78,6.2,
Cc1c(N2CCCC(N)C2)c(F)cn2c(=O)c(C(=O)O)cc(C3CC3)c12 (stereo unspecified),0.39,0.78,0.05,0.01,0.1,0.02,0.2,3.1,
Cc1c(N2C[C@@H](N)[C@H](C3CC3)C2)c(F)cn2c(=O)c(C(=O)O)cc(C3CC3)c12 (stereo in doubt; 3t),0.78,0.78,0.1,,0.1,0.05,0.78,6.2,MIC [4]: 0.01 µg/mL
Cc1c(N2CC[C@@H](C)[C@@H](N)C2)c(F)cn2c(=O)c(C(=O)O)cc(C3CC3)c12,3.1,6.2,0.39,0.1,0.78,0.39,1.56,12.5,
Cc1c(N2CCCN2C)c(F)cn2c(=O)c(C(=O)O)cc(C3CC3)c12,3.1,1.56,0.39,0.02,3.1,0.39,3.1,> 100,
CN[C@@H]1CN(c2c(F)cn3c(=O)c(C(=O)O)cc(C4CC4)c3c2C)C[C@H]1C (stereo in doubt),,0.78,0.1,0.01,,,0.2,,MIC [1]: 0.39 µg/mL; MIC [6]: 0.02 µg/mL; MIC [8]: 3.1 µg/mL; MIC [5]: 0.05 µg/mL
Cc1c(N2CCCO2)c(F)cn2c(=O)c(C(=O)O)cc(C3CC3)c12,> 100,6.2,3.1,0.78,6.2,6.2,6.2,> 100,ED50 [15]: > 5 mg/kg; ED50 [11]: > 12 mg/kg
Cc1c(N2C[C@H](N)[C@H](C3CC3)C2)c(F)cn2c(=O)c(C(=O)O)cc(C3CC3)c12,0.78,1.56,0.1,0.02,0.2,0.1,0.39,12.5,
Cc1c(N2CC[C@H](C)[C@H](N)C2)c(F)cn2c(=O)c(C(=O)O)cc(C3CC3)c12 (stereo in doubt),,,,,,,,,MIC [1]: 1.56 µg/mL; MIC [6]: 0.1 µg/mL; MIC [2]: 1.56 µg/mL; MIC [3]: 0.2 µg/mL; MIC [7]: 0.78 µg/mL; MIC [4]: 0.05 µg/mL; MIC [5]: 0.2 µg/mL
Cc1c(N2CCC(N(C)C3CC3)C2)c(F)cn2c(=O)c(C(=O)O)cc(C3CC3)c12 (stereo unspecified),1.56,3.1,0.2,0.05,0.39,0.2,0.78,100,
Cc1c(N2CC[C@@H](N)C2)c(F)cn2c(=O)c(C(=O)O)cc(C3CC3)c12,1.56,0.78,0.05,0.02,0.05,,,,
Cc1c(N2CCC(CNCCF)C2)c(F)cn2c(=O)c(C(=O)O)cc(C3CC3)c12 (stereo unspecified),0.1,3.1,0.02,0.002,0.2,0.002,0.78,12.5,
Cc1c(N2C[C@@H](N)[C@@H](C3CC3)C2)c(F)cn2c(=O)c(C(=O)O)cc(C3CC3)c12 (stereo in doubt),,,,,,,,,MIC [1]: 0.39 µg/mL; MIC [6]: 0.02 µg/mL; MIC [3]: 0.05 µg/mL; MIC [8]: 12.5 µg/mL; MIC [4]: 0.005 µg/mL; MIC [5]: 0.1 µg/mL
CN[C@H]1CCN(c2c(F)cn3c(=O)c(C(=O)O)cc(C4CC4)c3c2C)C1,1.56,1.56,0.1,0.02,0.05,0.05,0.2,,
Cc1c(N2C[C@@H]3CCCN[C@@H]3C2)c(F)cn2c(=O)c(C(=O)O)cc(C3CC3)c12,0.78,1.56,0.1,0.02,0.1,0.05,0.39,,
Cc1c(N2C[C@@H]3OCC[C@]3(CN)C2)c(F)cn2c(=O)c(C(=O)O)cc(C3CC3)c12,0.78,3.1,0.05,0.005,0.2,,0.39,6.2,
Cc1c(N2CC[C@H](NCC(F)(F)F)C2)c(F)cn2c(=O)c(C(=O)O)cc(C3CC3)c12,0.78,3.1,0.39,0.02,1.56,0.39,3.1,> 100,

# More lines, main results first:
"MIC [1, 16] [µg/mL]","MIC [2, 17] [µg/mL]","MIC [3, 18] [µg/mL]","MIC [4, 19] [µg/mL]","MIC [5, 20] [µg/mL]","MIC [6, 21] [µg/mL]","MIC [7, 22] [µg/mL]","MIC [8, 23] [µg/mL]",Structure (SMILES),other results
0.39,0.39,0.01,0.002,0.05,,,,Cc1c(N2CCC(CN)C2)c(F)cn2c(=O)c(C(=O)O)cc(C3CC3)c12 (stereo unspecified),
0.78,3.1,0.39,0.05,3.1,0.2,3.1,> 100,Cc1c(N2CCCCC2)c(F)cn2c(=O)c(C(=O)O)cc(C3CC3)c12,
0.2,0.1,0.05,0.005,0.2,,,,Cc1c(N2CCC(O)C2)c(F)cn2c(=O)c(C(=O)O)cc(C3CC3)c12 (stereo unspecified),
6.2,0.39,0.2,0.05,0.2,0.05,0.39,6.2,Cc1c(N2C[C@H]3CCNC[C@@H]3C2)c(F)cn2c(=O)c(C(=O)O)cc(C3CC3)c12,
0.78,0.78,0.2,0.05,0.1,0.1,0.39,3.1,Cc1c(N2C[C@H](C)[C@@H](N)C2)c(F)cn2c(=O)c(C(=O)O)cc(C3CC3)c12,
0.39,6.2,0.2,0.02,0.39,0.1,1.56,25,Cc1c(N2CCC(CN)(C(F)(F)F)C2)c(F)cn2c(=O)c(C(=O)O)cc(C3CC3)c12 (stereo unspecified),
0.2,3.1,0.02,0.002,1.56,0.02,3.1,50,Cc1c(N2C[C@@H]3CCCC[C@]3(CN)C2)c(F)cn2c(=O)c(C(=O)O)cc(C3CC3)c12,ED50 [12]: > 20 mg/kg; ED50 [13]: > 50 mg/kg; ED50 [14]: 17.7 mg/kg; ED50 [15]: > 5 mg/kg; ED50 [10]: > 32 mg/kg; ED50 [11]: 1.8 mg/kg
3.1,6.2,0.05,0.01,0.1,0.02,6.2,6.2,Cc1c(N2C[C@@H]3COC[C@]3(CN)C2)c(F)cn2c(=O)c(C(=O)O)cc(C3CC3)c12,
0.39,0.78,0.1,,0.2,,0.39,12.5,Cc1c(N2C[C@@H](N)[C@@H](C3CC3)C2)c(F)cn2c(=O)c(C(=O)O)cc(C3CC3)c12 (stereo in doubt; 3s),ED50 [12]: 6.6 mg/kg; MIC [6]: 0.1 µg/mL; ED50 [14]: 3.4 mg/kg; ED50 [15]: 3.7 mg/kg; MIC [4]: 0.02 µg/mL; ED50 [11]: 1.5 mg/kg
0.78,0.78,0.2,0.05,0.2,0.1,3.1,12.5,CN[C@H]1CN(c2c(F)cn3c(=O)c(C(=O)O)cc(C4CC4)c3c2C)C[C@@H]1C,
1.56,1.56,0.2,0.05,0.78,0.2,1.56,25,Cc1c(N2C[C@@H]3CCCC[C@]3(N)C2)c(F)cn2c(=O)c(C(=O)O)cc(C3CC3)c12,
6.2,3.1,0.1,0.05,0.2,,,,Cc1c(N2CC[C@@H]3CNC[C@@H]32)c(F)cn2c(=O)c(C(=O)O)cc(C3CC3)c12,
